Calls of active or inactive are those of the source. No cut-off for these calls is given here.
Columns and labels:
[1] = tested on: Staphylococcus aureus; assay: Antimicrobial activity against methicillin-resistant Staphylococcus aureus MB5393 at 32 ug/ml measured after 20 hrs by spectrophotometric method; format: functional, organism-based
[2] = tested on: Pseudomonas aeruginosa; assay: Antimicrobial activity against Pseudomonas aeruginosa PAO1 at 32 ug/ml measured after 20 hrs by spectrophotometric method; format: functional, organism-based
Outline: (§1)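 Whole-cell growth-inhibition panel: Gram-negative E. coli ATCC25922, K. pneumoniae ATCC700603, P. aeruginosa PAO1 and A. baumannii CL5973, plus fungi A. fumigatus ATCC46645 and C. albicans ATCC64124. Method follows earlier-described protocols. Highest concentration tested 32 μg/mL.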

[3] = tested on: Aspergillus fumigatus; assay: Antimicrobial activity against Aspergillus fumigatus ATCC 46645 at 32 ug/ml measured after 30 hrs by resazurin dye based assay; format: functional, organism-based; outline: as §1
[4] = tested on: Staphylococcus aureus; assay: Antimicrobial activity against methicillin-sensitive Staphylococcus aureus ATCC 29213 at 32 ug/ml measured after 20 hrs by spectrophotometric method; format: functional, organism-based
[5] = tested on: A2058; assay: Cytotoxicity against human A2058 cells measured after 24 hrs by MTT assay; format: functional, cell-based; conditions: A2058, 24 h
Outline: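 Human-derived A2058 epithelial melanoma cells, run alongside a panel of other human tumour lines by a previously reported protocol; IC50 values derived.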

[6] = tested on: Candida albicans; assay: Antimicrobial activity against Candida albicans ATCC 64124 at 32 ug/ml measured after 20 hrs by spectrophotometric method; format: functional, organism-based; outline: as §1
[7] = tested on: Klebsiella pneumoniae; assay: Antimicrobial activity against Klebsiella pneumoniae ATCC 700603 at 32 ug/ml measured after 20 hrs by spectrophotometric method; format: functional, organism-based; outline: as §1
[8] = tested on: Escherichia coli; assay: Antimicrobial activity against Escherichia coli ATCC 25922 at 32 ug/ml measured after 20 hrs by spectrophotometric method; format: functional, organism-based; outline: as §1
[9] = tested on: Acinetobacter baumannii; assay: Antimicrobial activity against Acinetobacter baumannii CL5973 at 32 ug/ml measured after 20 hrs by spectrophotometric method; format: functional, organism-based; outline: as §1
[10] = tested on: Staphylococcus aureus; assay: Antimicrobial activity against methicillin-resistant Staphylococcus aureus MB5393 at 4 ug/ml measured after 20 hrs by spectrophotometric method; format: functional, organism-based
[11] = tested on: Acinetobacter baumannii; assay: Antimicrobial activity against Acinetobacter baumannii CL5973 at 4 ug/ml measured after 20 hrs by spectrophotometric method; format: functional, organism-based
[12] = tested on: Candida albicans; assay: Antimicrobial activity against Candida albicans ATCC 64124 at 4 ug/ml measured after 20 hrs by spectrophotometric method; format: functional, organism-based
[13] = tested on: Staphylococcus aureus; assay: Antimicrobial activity against methicillin-sensitive Staphylococcus aureus ATCC 29213 at 4 ug/ml measured after 20 hrs by spectrophotometric method; format: functional, organism-based
[14] = tested on: Aspergillus fumigatus; assay: Antimicrobial activity against Aspergillus fumigatus ATCC 46645 at 4 ug/ml measured after 30 hrs by resazurin dye based assay; format: functional, organism-based
[15] = tested on: Escherichia coli; assay: Antimicrobial activity against Escherichia coli ATCC 25922 at 4 ug/ml measured after 20 hrs by spectrophotometric method; format: functional, organism-based
[16] = tested on: Klebsiella pneumoniae; assay: Antimicrobial activity against Klebsiella pneumoniae ATCC 700603 at 4 ug/ml measured after 20 hrs by spectrophotometric method; format: functional, organism-based
[17] = tested on: Pseudomonas aeruginosa; assay: Antimicrobial activity against Pseudomonas aeruginosa PAO1 at 4 ug/ml measured after 20 hrs by spectrophotometric method; format: functional, organism-based

Row | Structure (SMILES) | Activity [1] | Activity [2] | Activity [3] | Activity [4] | IC50 [5] [µM] | Activity [6] | Activity [7] | Activity [8] | Activity [9] | Activity [10] | Activity [11] | Activity [12] | Activity [13] | Activity [14] | Activity [15] | Activity [16] | Activity [17]
1 | CCCCCCCCCCCC[C@H](C(=O)O)[C@@](O)(Cc1ccc(O)cc1)C(=O)O | inactive | inactive | inactive | inactive | 30 | inactive | inactive | inactive | inactive |  |  |  |  |  |  |  | 
2 | CCCCCCCCCCC[C@H](C(=O)O)[C@@](O)(Cc1ccc(O)cc1)C(=O)O |  |  |  |  | 3.2 |  |  |  |  | inactive | inactive | inactive | inactive | inactive | inactive | inactive | inactive
3 | CCCCCC/C=C\CCCC[C@H](C(=O)O)[C@@](O)(Cc1ccc(O)cc1)C(=O)O | inactive | inactive | inactive | inactive | > 30 | inactive | inactive | inactive | inactive |  |  |  |  |  |  |  | 
4 | CCCCCCCCCC[C@H](C(=O)O)[C@@](O)(Cc1ccc(O)cc1)C(=O)O | inactive | inactive | inactive | inactive | 26 | inactive | inactive | inactive | inactive |  |  |  |  |  |  |  | 

Source: ChEMBL document CHEMBL4196248, “Callyspongidic Acids: Amphiphilic Diacids from the Tropical Eastern Pacific Sponge Callyspongia cf. californica” (J Nat Prod, 2018)
